# Test results from ChEMBL document CHEMBL3227917, “Structure-activity relationships of dimeric Catharanthus alkaloids. 2. Experimental antitumor activities of N-substituted deacetylvinblastine amide (vindesine) sulfates” (J Med Chem, 1979).
# Tests used:
# [1] = test system: Mus musculus; experiment: Toxicity in C3H mouse allografted with mouse Gardner lymphosarcoma assessed as lethality at 0.5 mg/kg, ip administered daily for 8 to 10 days; assay type: organism-based; set-up: dose 0.5 mg/kg, route intraperitoneal; details: in vivo
# Procedure, shortened: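 Tumor-bearing mice given sulfate salts ip daily for 8–10 days; values are the average of one or more tests. Toxic means lethal to ≥5 of 10 animals per group.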
# [2] = test system: P388/VCR; experiment: Antitumor activity against mouse P388/VCR cells allografted in CD2F1 mouse assessed as increase in host lifespan at 0.648 mg/kg, ip administered on days 1, 5 and 9; assay type: functional; details: route intraperitoneal
# Procedure, shortened: (§1)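 Groups of eight male CD2F1 mice bearing P388 leukemia, run at NCI. Sulfate salts given ip on days 1, 5 and 9. Read-out is percent increase in lifespan.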
# [3] = Antitumor activity against mouse Ridgway osteogenic sarcoma allografted in AKR mouse assessed as tumor growth inhibition at 0.05 mg/kg, ip administered daily for 8 to 10 days compound treatment commenced 8 days after tumor implantation; assay type: functional; details: route intraperitoneal, read-out: TGI
# [4] = Antitumor activity against mouse Gardner lymphosarcoma allografted in C3H mouse assessed as tumor growth inhibition at 0.10 mg/kg, ip administered daily for 8 to 10 days; assay type: functional; details: route intraperitoneal, read-out: TGI
# Procedure, shortened: (§2)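 Gardner lymphosarcoma in C3H mice; sulfate salts unless noted, given ip daily for 8–10 days, treatment starting 8 days after tumor implantation. Tumor growth inhibition scored as –, 0–25%; +, 26–50%; ++, 51–75%; +++, 76–100%; T, lethal to ≥5 of 10 animals per group. Average of one or more tests.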
# [5] = Antitumor activity against mouse P1534 cells allografted in DBA2 mouse assessed as tumor growth inhibition at 0.20 mg/kg, ip administered daily for 8 to 10 days; assay type: functional; details: route intraperitoneal, read-out: TGI
# Procedure, shortened: (§3)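 P1534(J) leukemia implanted sc in DBA2 mice; sulfate salts dosed ip daily for 8–10 days. Growth inhibition scored –, 0–25%; +, 26–50%; ++, 51–75%; +++, 76–100%; T, lethal to ≥5 of 10 animals per group. Average of one or more tests.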
# [6] = test system: CHO; experiment: Mitotic arrest in CHO cells assessed as increase in cell accumulation at 0.02 ug/ml; assay type: functional, Cricetulus griseus
# Procedure, shortened: (§4)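 Chinese hamster ovary cells in tissue culture, scored for mitotic arrest as increase in cells in mitotic arrest over control: +++, 40–50%; ++, 15–40%; +, 10–15%; ±, 7–10%; –, 3–7%. Cytotoxicity noted separately.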
# [7] = Antitumor activity against mouse Gardner lymphosarcoma allografted in C3H mouse assessed as tumor growth inhibition at 0.05 mg/kg, ip administered daily for 8 to 10 days; assay type: functional; details: route intraperitoneal, read-out: TGI; procedure, shortened: as §2
# [8] = Antitumor activity against mouse P388/VCR/I/63 cells allografted in Dublin-CDF1 mouse assessed as day of host death at 2.0 mg/kg, ip administered on days 1, 5 and 9 (reference value: 10 days); assay type: functional; details: route intraperitoneal
# [9] = test system: P388/S; experiment: Antitumor activity against mouse P388/S cells allografted in CD2F1 mouse assessed as increase in host lifespan at 1.80 mg/kg, ip administered on days 1, 5 and 9; assay type: functional; details: dose 1.8 mg/kg; route intraperitoneal
# Procedure, shortened: (§5)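 Groups of eight male CD2F1 mice, tested at the NCI. Compounds were given as sulfate salts, dosed in mg/kg ip on days 1, 5 and 9. Activity was read as percent increase in lifespan against the leukemia line.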
# [10] = test system: B16; experiment: Antitumor activity against mouse B16 cells allografted in C57BL/6 mouse assessed as prolongation of host survival at 1.20 mg/kg, ip administered on days 1,5 and 9; assay type: functional; details: route intraperitoneal
# Procedure, shortened: (§6)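 B16 melanoma cells (10⁶ inoculum) implanted ip in C57BL/6 mice; groups of 10. Sulfate salts unless noted, given ip on days 1, 5 and 9. Single test. Survival prolongation is expressed as percent versus controls, with survivors counted on day 60. Toxic means deaths of ≥5 of 10 animals before the first control death.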
# [11] = Antitumor activity against mouse Ridgway osteogenic sarcoma allografted in AKR mouse assessed as tumor growth inhibition at 0.30 mg/kg, ip administered daily for 8 to 10 days compound treatment commenced 8 days after tumor implantation; assay type: functional; details: route intraperitoneal, read-out: TGI
# [12] = Antitumor activity against mouse Ridgway osteogenic sarcoma allografted in AKR mouse assessed as tumor growth inhibition at 0.10 mg/kg, ip administered daily for 8 to 10 days compound treatment commenced 8 days after tumor implantation; assay type: functional; details: route intraperitoneal, read-out: TGI
# [13] = test system: P388/S; experiment: Antitumor activity against mouse P388/S cells allografted in CD2F1 mouse assessed as increase in host lifespan at 1.08 mg/kg, ip administered on days 1, 5 and 9; assay type: functional; details: route intraperitoneal; procedure, shortened: as §1
# [14] = test system: P388/VCR; experiment: Antitumor activity against mouse P388/VCR cells allografted in B6D2F1 mouse assessed as increase in host lifespan at 1.20 mg/kg, ip administered on days 1, 5 and 9; assay type: functional; details: dose 1.2 mg/kg; route intraperitoneal
# Procedure, shortened: (§7)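 P388/VCR leukemia in groups of 10 B6D2F1 mice, run at Lilly using the cell strain received from NCI. Sulfate salts given ip on days 1, 5 and 9. Read-out is percent increase in lifespan.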
# [15] = test system: Mus musculus; experiment: Toxicity in CD2F1 mouse allografted with mouse P388/VCR cells at 3.00 mg/kg, ip administered on days 1, 5 and 9; assay type: organism-based; set-up: dose 3 mg/kg, route intraperitoneal; details: in vivo
# [16] = test system: B16; experiment: Antitumor activity against mouse B16 cells allografted in C57BL/6 mouse assessed as prolongation of host survival at 0.90 mg/kg, ip administered on days 1,5 and 9; assay type: functional; details: route intraperitoneal; procedure, shortened: as §6
# [17] = test system: P388/S; experiment: Antitumor activity against mouse P388/S cells allografted in CD2F1 mouse assessed as increase in host lifespan at 0.648 mg/kg, ip administered on days 1, 5 and 9; assay type: functional; details: route intraperitoneal; procedure, shortened: as §1
# [18] = test system: B16; experiment: Antitumor activity against mouse B16 cells allografted in C57BL/6 mouse assessed as prolongation of host survival at 0.60 mg/kg, ip administered on days 1,5 and 9; assay type: functional; details: route intraperitoneal; procedure, shortened: as §6
# [19] = test system: P388/VCR; experiment: Antitumor activity against mouse P388/VCR cells allografted in CD2F1 mouse assessed as increase in host lifespan at 1.80 mg/kg, ip administered on days 1, 5 and 9; assay type: functional; details: dose 1.8 mg/kg; route intraperitoneal; procedure, shortened: as §5
# [20] = Antitumor activity against mouse Ridgway osteogenic sarcoma allografted in AKR mouse assessed as tumor growth inhibition at 0.20 mg/kg, ip administered daily for 8 to 10 days compound treatment commenced 8 days after tumor implantation; assay type: functional; details: route intraperitoneal, read-out: TGI
# [21] = Antitumor activity against mouse Gardner lymphosarcoma allografted in C3H mouse assessed as tumor growth inhibition at 0.30 mg/kg, ip administered daily for 8 to 10 days; assay type: functional; details: route intraperitoneal, read-out: TGI; procedure, shortened: as §2
# [22] = test system: Mus musculus; experiment: Toxicity in mouse assessed as body weight at 0.5 mg/kg, ip administered twice per week for 4 weeks, then three doses per week for 3 weeks and finally six doses per week for 2 weeks measured during 9-weeks (reference value: 18.5 +/- 0.5 gms); assay type: organism-based; set-up: dose 0.5 mg/kg, route intraperitoneal; details: in vivo, 1512 h
# [23] = Antitumor activity against mouse Gardner lymphosarcoma allografted in C3H mouse assessed as tumor growth inhibition at 0.20 mg/kg, ip administered daily for 8 to 10 days; assay type: functional; details: route intraperitoneal, read-out: TGI; procedure, shortened: as §2
# [24] = test system: P388/VCR; experiment: Antitumor activity against mouse P388/VCR cells allografted in B6D2F1 mouse assessed as increase in host lifespan at 0.90 mg/kg, ip administered on days 1, 5 and 9; assay type: functional; details: dose 0.9 mg/kg; route intraperitoneal; procedure, shortened: as §7
# [25] = Antitumor activity against mouse P388/VCR/I/63 cells allografted in Dublin-CDF1 mouse assessed as increase in host lifespan at 2.0 mg/kg, ip administered on days 1, 5 and 9; assay type: functional; details: route intraperitoneal
# [26] = test system: CHO; experiment: Mitotic arrest in CHO cells assessed as increase in cell accumulation at 0.002 ug/ml; assay type: functional, Cricetulus griseus; procedure, shortened: as §4
# [27] = test system: Mus musculus; experiment: Toxicity in CD2F1 mouse allografted with mouse P388/S cells at 3.00 mg/kg, ip administered on days 1, 5 and 9; assay type: organism-based; set-up: dose 3 mg/kg, route intraperitoneal; details: in vivo
# [28] = Antitumor activity against mouse P1534 cells allografted in DBA2 mouse assessed as tumor growth inhibition at 0.30 mg/kg, ip administered daily for 8 to 10 days; assay type: functional; details: route intraperitoneal, read-out: TGI; procedure, shortened: as §3
# [29] = Toxicity in iv dosed mouse assessed as lethality; assay type: organism-based; details: in vivo
# [30] = test system: P388/VCR; experiment: Antitumor activity against mouse P388/VCR cells allografted in CD2F1 mouse assessed as increase in host lifespan at 1.08 mg/kg, ip administered on days 1, 5 and 9; assay type: functional; details: route intraperitoneal; procedure, shortened: as §1
# [31] = Antitumor activity against mouse Gardner lymphosarcoma allografted in C3H mouse assessed as tumor growth inhibition at 0.40 mg/kg, ip administered daily for 8 to 10 days; assay type: functional; details: route intraperitoneal, read-out: TGI; procedure, shortened: as §2
# [32] = Antitumor activity against mouse P1534 cells allografted in DBA2 mouse assessed as tumor growth inhibition at 0.25 mg/kg, ip administered daily for 8 to 10 days; assay type: functional; details: route intraperitoneal, read-out: TGI; procedure, shortened: as §3
# [33] = test system: Mus musculus; experiment: Toxicity in DBA2 mouse allografted with mouse P1534 cells at 0.40 mg/kg, ip administered daily for 8 to 10 days; assay type: organism-based; set-up: dose 0.4 mg/kg, route intraperitoneal; details: in vivo, 0.4 mg/kg; procedure, shortened: as §3
# [34] = Antitumor activity against mouse Ridgway osteogenic sarcoma allografted in AKR mouse assessed as tumor growth inhibition at 0.40 mg/kg, ip administered daily for 8 to 10 days compound treatment commenced 8 days after tumor implantation; assay type: functional; details: route intraperitoneal, read-out: TGI
# [35] = test system: P388/VCR; experiment: Antitumor activity against mouse P388/VCR cells allografted in B6D2F1 mouse assessed as increase in host lifespan at 0.60 mg/kg, ip administered on days 1, 5 and 9; assay type: functional; details: dose 0.6 mg/kg; route intraperitoneal; procedure, shortened: as §7
smiles,measurement,setting,value
CC[C@]1(O)C[C@@H]2CN(CCc3c([nH]c4ccccc34)[C@@](C(=O)OC)(c3cc4c(cc3OC)N(C)[C@H]3[C@@](O)(C(N)=O)[C@H](O)[C@]5(CC)C=CCN6CC[C@]43[C@@H]65)C2)C1.O=S(=O)(O)O [VINDESINE SULFATE],Activity,[1],Toxic
same,Activity,[2],4%
same,inhibition in vivo at 0.05 mg/kg,[3],0%
same,inhibition in vivo at 0.1 mg/kg,[4],51%
same,inhibition in vivo at 0.2 mg/kg,[5],51%
same,Activity,[6],15%
same,inhibition in vivo at 0.05 mg/kg,[7],0%
same,Activity,[8],20 days
same,Activity,[9],138%
same,survival at 1.2 mg/kg,[10],155%
same,inhibition in vivo at 0.3 mg/kg,[11],76%
same,inhibition in vivo at 0.1 mg/kg,[12],0%
same,Activity,[13],129%
same,Activity,[14],3%
same,Activity,[15],Toxic
same,survival at 0.9 mg/kg,[16],144%
same,Activity,[17],96%
same,survival at 0.6 mg/kg,[18],117%
same,Activity,[19],-8%
same,inhibition in vivo at 0.2 mg/kg,[20],51%
same,inhibition in vivo at 0.3 mg/kg,[21],76%
same,Activity,[22],34.9 g
same,inhibition in vivo at 0.2 mg/kg,[23],76%
same,Activity,[24],5%
same,Activity,[25],100%
same,Activity,[26],10%
same,Activity,[27],Toxic
same,inhibition in vivo at 0.3 mg/kg,[28],76%
same,LD50,[29],6.3 mg/kg
same,Activity,[30],0%
same,inhibition in vivo at 0.4 mg/kg,[31],76%
same,inhibition in vivo at 0.25 mg/kg,[32],76%
same,Activity,[33],Toxic
same,inhibition in vivo at 0.4 mg/kg,[34],76%
same,Activity,[35],0%
